Values after ≈ are worked out from the molar mass of the structure shown.
Experiments:
Bacteroides fragilis = experiment: Compound was tested in vitro for its antibacterial activity (minimum inhibitory concentration) against Bacteroides fragilis A 22862.; format: functional; conditions: A22862
Enterococcus faecalis = experiment: In vitro antibacterial activity against Enterococcus faecalis A 9809; format: functional
Escherichia coli [1] = experiment: In vitro antibacterial activity against Escherichia coli A 15119; format: functional
Enterobacter cloacae = experiment: In vitro antibacterial activity against Enterobacter cloacae A 9656; format: functional
Haemophilus influenzae = experiment: In vitro antibacterial activity against Haemophilus influenzae A 21515; format: functional
Klebsiella pneumoniae = experiment: In vitro antibacterial activity against Klebsiella pneumoniae A 9664; format: functional
Morganella morganii = experiment: In vitro antibacterial activity against Morganella morganii A 15153; format: functional
Pseudomonas aeruginosa = experiment: Compound was tested in vitro for its antibacterial activity (minimum inhibitory concentration, MIC) against Pseudomonas aeruginosa A 9843; format: functional
Proteus mirabilis = experiment: In vitro antibacterial activity (minimum inhibitory concentration, MIC) against Proteus mirabilis A 9900; format: functional
Serratia marcescens = experiment: In vitro antibacterial activity (minimum inhibitory concentration) against Serratia marcescens A 20019.; format: functional
Streptococcus pneumoniae = experiment: In vitro antibacterial activity against Streptococcus pneumoniae A 9585; format: functional
Staphylococcus aureus [2] = experiment: In vitro antibacterial activity against Staphylococcus aureus A 24227; format: functional
Staphylococcus aureus [3] = experiment: In vitro antibacterial activity (minimum inhibitory concentration, MIC) against Staphylococcus aureus A 9537.; format: functional
Escherichia coli [4] = experiment: Compound was tested for the dose to protect 50% of mice from lethal infection against Escherichia coli A 15119 after peroral administration to OF1-strain of female Swiss mice.; format: functional; conditions: po, read-out: PD50
Summary of the method: (§1)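 Compounds dissolved in sterile water and given orally to female OF1 Swiss mice weighing 18-25 g, five mice per group.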

Mus musculus = experiment: Compound was evaluated in vivo in urine sample collected over 24 hours for its concentration after 40 mg/kg peroral administration to mice; format: functional; conditions: route oral
Summary of the method: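 Mice were dosed at 40 mg/kg, either orally with a blunt needle and syringe or intramuscularly, with separate groups for each route. Blood was drawn from the orbital sinus at 5, 15, 30, 60, 120 and 180 min. Urine was pooled over 24 h. Drug levels were measured by agar disk diffusion microbioassay with Salmonella enteritidis A9531 as the assay organism.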

[5] = Compound was tested for the dose to protect 50% of mice from lethal infection against Streptococcus pneumoniae after peroral administration to OF1-strain of female Swiss mice.; format: functional; conditions: po, read-out: PD50; summary of the method: as §1
Canis familiaris = experiment: Compound was evaluated in vivo in urine sample collected over 24 hours for its concentration after 25 mg/kg peroral administration to dogs.; conditions: route oral

MIC (Bacteroides fragilis)	MIC (Enterococcus faecalis)	MIC (Escherichia coli [1])	MIC (Enterobacter cloacae)	MIC (Haemophilus influenzae)	MIC (Klebsiella pneumoniae)	MIC (Morganella morganii)	MIC (Pseudomonas aeruginosa)	MIC (Proteus mirabilis)	MIC (Serratia marcescens)	MIC (Streptococcus pneumoniae)	MIC (Staphylococcus aureus [2])	MIC (Staphylococcus aureus [3])	S	SMILES	ED50 (Escherichia coli [4])	UR (Mus musculus)	ED50 [5]	UR (Canis familiaris)
125 µg/mL	32 µg/mL	0.25 µg/mL	0.25 µg/mL	0.06 µg/mL	0.5 µg/mL	0.25 µg/mL	4 µg/mL	1 µg/mL	1 µg/mL	32 µg/mL	4 µg/mL	4 µg/mL	240 µg/mL	Cl.O=C(O)c1cn(C(CF)(CF)CF)c2nc(N3CC4C[C@@H]3CN4)c(F)cc2c1=O	–	–	–	–
125 µg/mL	4 µg/mL	0.5 µg/mL	1 µg/mL	0.5 µg/mL	2 µg/mL	2 µg/mL	32 µg/mL	4 µg/mL	2 µg/mL	8 µg/mL	1 µg/mL	0.5 µg/mL	–	C[C@H]1C[C@H](N)CN1c1nc2c(cc1F)c(=O)c(C(=O)O)cn2C(CF)(CF)CF.Cl	–	–	–	–
4 µg/mL (≈ 10.5 µM)	0.25 µg/mL (≈ 0.659 µM)	0.008 µg/mL (≈ 0.0211 µM)	0.03 µg/mL (≈ 0.0791 µM)	0.008 µg/mL (≈ 0.0211 µM)	0.13 µg/mL (≈ 0.343 µM)	0.06 µg/mL (≈ 0.158 µM)	0.5 µg/mL (≈ 1.32 µM)	0.06 µg/mL (≈ 0.158 µM)	0.13 µg/mL (≈ 0.343 µM)	0.25 µg/mL (≈ 0.659 µM)	0.06 µg/mL (≈ 0.158 µM)	0.03 µg/mL (≈ 0.0791 µM)	–	C[C@H]1CN(c2cc3c(cc2F)c(=O)c(C(=O)O)cn3C(C)(C)CF)C[C@@H]1N	–	–	–	–
8 µg/mL (≈ 23 µM)	1 µg/mL (≈ 2.87 µM)	0.016 µg/mL (≈ 0.0459 µM)	0.06 µg/mL (≈ 0.172 µM)	0.016 µg/mL (≈ 0.0459 µM)	0.03 µg/mL (≈ 0.0861 µM)	0.06 µg/mL (≈ 0.172 µM)	0.5 µg/mL (≈ 1.44 µM)	0.13 µg/mL (≈ 0.373 µM)	0.06 µg/mL (≈ 0.172 µM)	1 µg/mL (≈ 2.87 µM)	0.25 µg/mL (≈ 0.718 µM)	0.06 µg/mL (≈ 0.172 µM)	820 µg/mL	CC(C)(C)n1cc(C(=O)O)c(=O)c2cc(F)c(N3CCNCC3)nc21	–	–	–	–
125 µg/mL	16 µg/mL	0.13 µg/mL	0.25 µg/mL	0.25 µg/mL	0.25 µg/mL	0.13 µg/mL	4 µg/mL	1 µg/mL	0.5 µg/mL	16 µg/mL	4 µg/mL	4 µg/mL	–	CC(CF)(CF)n1cc(C(=O)O)c(=O)c2cc(F)c(N3CCNCC3)nc21.Cl	–	–	–	–
125 µg/mL	32 µg/mL	0.5 µg/mL	2 µg/mL	0.25 µg/mL	2 µg/mL	2 µg/mL	32 µg/mL	2 µg/mL	2 µg/mL	32 µg/mL	8 µg/mL	4 µg/mL	–	Cl.N[C@H]1CCN(c2nc3c(cc2F)c(=O)c(C(=O)O)cn3C(CF)(CF)CF)C1	–	–	–	–
125 µg/mL	16 µg/mL	0.5 µg/mL	0.5 µg/mL	0.5 µg/mL	1 µg/mL	0.5 µg/mL	16 µg/mL	2 µg/mL	1 µg/mL	32 µg/mL	8 µg/mL	8 µg/mL	–	Cl.O=C(O)c1cn(C(CF)(CF)CF)c2nc(N3CCNCC3)c(F)cc2c1=O	–	–	–	–
16 µg/mL	4 µg/mL	0.03 µg/mL	0.13 µg/mL	0.5 µg/mL	0.03 µg/mL	0.06 µg/mL	1 µg/mL	0.5 µg/mL	0.25 µg/mL	0.03 µg/mL	0.13 µg/mL	0.03 µg/mL	–	CC(C)(CF)n1cc(C(=O)O)c(=O)c2cc(F)c(N3CC[C@H](N)C3)nc21.Cl	–	–	–	–
2 µg/mL	0.5 µg/mL	0.004 µg/mL	0.06 µg/mL	0.06 µg/mL	0.016 µg/mL	0.016 µg/mL	0.5 µg/mL	0.06 µg/mL	0.13 µg/mL	1 µg/mL	0.016 µg/mL	0.016 µg/mL	–	CC(C)(CF)n1cc(C(=O)O)c(=O)c2cc(F)c(N3CC(N)C3)cc21.Cl	–	–	–	–
16 µg/mL	2 µg/mL	0.13 µg/mL	0.25 µg/mL	0.13 µg/mL	0.25 µg/mL	0.13 µg/mL	1 µg/mL	0.25 µg/mL	0.25 µg/mL	0.5 µg/mL	0.5 µg/mL	0.25 µg/mL	1600 µg/mL	CC(C)(CF)n1cc(C(=O)O)c(=O)c2cc(F)c(N3CCNCC3)nc21.Cl	–	–	–	–
8 µg/mL	0.5 µg/mL	0.016 µg/mL	0.06 µg/mL	0.008 µg/mL	0.06 µg/mL	0.13 µg/mL	0.25 µg/mL	0.06 µg/mL	0.13 µg/mL	1 µg/mL	0.25 µg/mL	0.5 µg/mL	–	CC(C)(CF)n1cc(C(=O)O)c(=O)c2cc(F)c(N3C[C@H]4CC3CN4)cc21.Cl	–	–	–	–
16 µg/mL	0.13 µg/mL	0.016 µg/mL	0.06 µg/mL	0.016 µg/mL	0.06 µg/mL	0.13 µg/mL	1 µg/mL	0.13 µg/mL	0.13 µg/mL	0.13 µg/mL	0.008 µg/mL	0.008 µg/mL	–	C[C@H]1C[C@H](N)CN1c1nc2c(cc1F)c(=O)c(C(=O)O)cn2C(C)(C)CF.Cl	–	–	–	–
32 µg/mL	4 µg/mL	0.13 µg/mL	0.13 µg/mL	0.016 µg/mL	0.5 µg/mL	0.13 µg/mL	1 µg/mL	0.5 µg/mL	0.5 µg/mL	8 µg/mL	2 µg/mL	2 µg/mL	–	CC(CF)(CF)n1cc(C(=O)O)c(=O)c2cc(F)c(N3CC4C[C@@H]3CN4)nc21.Cl	–	–	–	–

SMILES	MIC (Bacteroides fragilis)	MIC (Enterococcus faecalis)	MIC (Escherichia coli [1])	MIC (Enterobacter cloacae)	MIC (Haemophilus influenzae)	MIC (Klebsiella pneumoniae)	MIC (Morganella morganii)	MIC (Pseudomonas aeruginosa)	MIC (Proteus mirabilis)	MIC (Serratia marcescens)	MIC (Streptococcus pneumoniae)	MIC (Staphylococcus aureus [2])	MIC (Staphylococcus aureus [3])	S	ED50 (Escherichia coli [4])	UR (Mus musculus)	ED50 [5]	UR (Canis familiaris)
CS(=O)(=O)O.C[C@H]1C[C@H](N)CN1c1cc2c(cc1F)c(=O)c(C(=O)O)cn2C(C)(C)CF	4 µg/mL	0.25 µg/mL	0.03 µg/mL	0.06 µg/mL	0.016 µg/mL	0.13 µg/mL	0.5 µg/mL	1 µg/mL	0.13 µg/mL	0.25 µg/mL	0.25 µg/mL	0.03 µg/mL	0.03 µg/mL	–	–	–	–	–
CC(CF)(CF)n1cc(C(=O)O)c(=O)c2cc(F)c(N3CC[C@H](N)C3)cc21.CS(=O)(=O)O	4 µg/mL	0.5 µg/mL	0.008 µg/mL	0.06 µg/mL	0.001 µg/mL	0.13 µg/mL	0.016 µg/mL	0.25 µg/mL	0.03 µg/mL	0.13 µg/mL	0.5 µg/mL	0.13 µg/mL	0.06 µg/mL	–	–	–	–	–
CC(C)(C)n1cc(C(=O)O)c(=O)c2cc(F)c(N3CC[C@H](N)C3)nc21	1 µg/mL (≈ 2.87 µM)	0.06 µg/mL (≈ 0.172 µM)	0.016 µg/mL (≈ 0.0459 µM)	0.03 µg/mL (≈ 0.0861 µM)	–	0.03 µg/mL (≈ 0.0861 µM)	0.13 µg/mL (≈ 0.373 µM)	0.25 µg/mL (≈ 0.718 µM)	0.13 µg/mL (≈ 0.373 µM)	0.25 µg/mL (≈ 0.718 µM)	0.008 µg/mL (≈ 0.023 µM)	0.002 µg/mL (≈ 0.00574 µM)	0.004 µg/mL (≈ 0.0115 µM)	–	1.2 mg/kg	10%	> 25 mg/kg	9%
CC(CF)(CF)n1cc(C(=O)O)c(=O)c2cc(F)c(N3CCNCC3)cc21.Cl	16 µg/mL	1 µg/mL	0.13 µg/mL	0.25 µg/mL	0.06 µg/mL	0.13 µg/mL	0.06 µg/mL	1 µg/mL	0.13 µg/mL	0.5 µg/mL	8 µg/mL	2 µg/mL	1 µg/mL	–	–	–	–	–
CC(C)(CF)n1cc(C(=O)O)c(=O)c2cc(F)c(N3CCNCC3)cc21.Cl	8 µg/mL	0.25 µg/mL	0.016 µg/mL	0.03 µg/mL	0.016 µg/mL	0.016 µg/mL	0.016 µg/mL	0.25 µg/mL	0.03 µg/mL	0.06 µg/mL	1 µg/mL	0.06 µg/mL	0.13 µg/mL	–	–	–	–	–
CC(C)(C)n1cc(C(=O)O)c(=O)c2cc(F)c(N3CCNCC3)cc21	–	2 µg/mL (≈ 5.76 µM)	0.06 µg/mL (≈ 0.173 µM)	0.13 µg/mL (≈ 0.374 µM)	–	0.06 µg/mL (≈ 0.173 µM)	0.25 µg/mL (≈ 0.72 µM)	0.5 µg/mL (≈ 1.44 µM)	0.25 µg/mL (≈ 0.72 µM)	0.5 µg/mL (≈ 1.44 µM)	–	–	0.25 µg/mL (≈ 0.72 µM)	130 µg/mL	–	–	–	–
CC(CF)(CF)n1cc(C(=O)O)c(=O)c2cc(F)c(N3CC[C@H](N)C3)nc21.CS(=O)(=O)O	125 µg/mL	16 µg/mL	0.5 µg/mL	0.5 µg/mL	0.25 µg/mL	2 µg/mL	0.5 µg/mL	8 µg/mL	4 µg/mL	2 µg/mL	16 µg/mL	4 µg/mL	8 µg/mL	–	–	–	–	–

Reference: ChEMBL document CHEMBL1125733, “Fluoronaphthyridines and -quinolones as antibacterial agents. 3. Synthesis and structure-activity relationships of new 1-(1,1-dimethyl-2-fluoroethyl), 1-[1-methyl-1-(fluoromethyl)-2-fluoroethyl], and 1-[1,1-(difluoromethyl)-2-fluoroethyl] substituted derivatives” (J Med Chem, 1991)
